pEC50, pIC50: −log10 of the molar value. Like-named read-outs stand apart in the source and are kept apart here.
Experiments:
[1] = biological target: triheteromeric GluN1/2A/2B receptors; conditions: read-out: glycine EC50; previously reported; ref Lotti et al., 2025; cited from earlier work
[2] = test system: NMDA receptor-mediated EPSCs from CA1 pyramidal neurons; format: cell-based, mouse; conditions: 3 μM compound, baseline vs following NAM application
How it was run: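 Hippocampal slices from 3–5-week-old male and female C57BL/6J mice, perfused with aCSF at 32 °C. Whole-cell recordings from CA1 cells with Cs-based internal solution at +40 mV. Schaffer collaterals stimulated every 30 s with 10 μM NBQX and 10 μM gabazine. After 5-min baseline, test compound bath-applied at 3 μM. τW from double-exponential fit of deactivation; ratio paired t-test.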

GluN1/2A receptors [3] = biological target: T1, GluN1/2A receptors (Rattus norvegicus, UniProt P35439+Q00959); conditions: ref Lotti et al., 2025, cited from earlier work; for Kb: read-out: binding affinity KB
GluN1/2A receptors [4] = biological target: T1, GluN1/2A receptors; format: cell-based; conditions: for selectivity for GluN1/2A over GluN1/2B-D receptors: in 1 μM glycine; for IC50: read-out: IC50 (95% CI), […] μM glycine
[5] = test system: triheteromeric GluN1/2A/2B receptors; format: cell-based, rat; conditions: 100 μM glutamate; for Hill slope nH of inhibition: 1 μM glycine; for IC50: read-out: IC50 (95% CI), […] μM glycine
GluN1/2B receptors = GluN1/2B receptors (Rattus norvegicus, UniProt P35439+Q00960); assay: Two-electrode voltage-clamp recordings of recombinant GluN1/2B receptors; format: cell-based; conditions: for Hill slope nH of inhibition: 0.3 μM glycine, 100 μM glutamate; for selectivity for GluN1/2A over GluN1/2B: glycine concentration close to respective EC50
GluN1/2C receptors = GluN1/2C receptors (Rattus norvegicus, UniProt P35439+Q00961); assay: Two-electrode voltage-clamp recordings of recombinant GluN1/2C receptors; format: cell-based; conditions: for selectivity for GluN1/2A over GluN1/2C: glycine concentration close to respective EC50
GluN1/2D receptors = GluN1/2D receptors (Rattus norvegicus, UniProt P35439+Q62645); assay: Two-electrode voltage-clamp recordings of recombinant GluN1/2D receptors; format: cell-based; conditions: for Hill slope nH of inhibition: 0.1 μM glycine, 100 μM glutamate; for selectivity for GluN1/2A over GluN1/2D: glycine concentration close to respective EC50
GluN1/2A-V529I = GluN1/2A-V529I (Rattus norvegicus, UniProt P35439+Q00959, V529I); assay: Two-electrode voltage-clamp recordings, mutant GluN1/2A-V529I; format: cell-based
GluN1/2A-V783F = GluN1/2A-V783F (Rattus norvegicus, UniProt P35439+Q00959, V783F); assay: Two-electrode voltage-clamp recordings, mutant GluN1/2A-V783F; format: cell-based; conditions: 0.5 μM glycine; for Hill slope nH of inhibition: 300 μM glutamate; for decrease of potency compared to wild type GluN1/2A: saturating glutamate
GluN1/2A-V783L = GluN1/2A-V783L (Rattus norvegicus, UniProt P35439+Q00959, V783L); assay: Two-electrode voltage-clamp recordings, mutant GluN1/2A-V783L; format: cell-based; conditions: 0.5 μM glycine; for Hill slope nH of inhibition: 300 μM glutamate; for decrease of potency compared to wild type GluN1/2A: saturating glutamate
GluN1/2A-M788I = GluN1/2A-M788I (Rattus norvegicus, UniProt P35439+Q00959, M788I); assay: Two-electrode voltage-clamp recordings, mutant GluN1/2A-M788I; format: cell-based
GluN1/2A-M788T = GluN1/2A-M788T (Rattus norvegicus, UniProt P35439+Q00959, M788T); assay: Two-electrode voltage-clamp recordings, mutant GluN1/2A-M788T; format: cell-based
GluN1/2A-E789Q = GluN1/2A-E789Q (Rattus norvegicus, UniProt P35439+Q00959, E789Q); assay: Two-electrode voltage-clamp recordings, mutant GluN1/2A-E789Q; format: cell-based
GluN1/2A-T797S = GluN1/2A-T797S (Rattus norvegicus, UniProt P35439+Q00959, T797S); assay: Two-electrode voltage-clamp recordings, mutant GluN1/2A-T797S; format: cell-based
[6] = ref Volkmann et al., 2016; cited from earlier work
GluN1/2A-Y754K = GluN1/2A-Y754K (Rattus norvegicus, UniProt P35439+Q00959, Y754K); assay: Two-electrode voltage-clamp recordings, mutant GluN1/2A-Y754K; format: cell-based; conditions: 300 μM glutamate
GluN1/2A-I755F = GluN1/2A-I755F (Rattus norvegicus, UniProt P35439+Q00959, I755F); assay: Two-electrode voltage-clamp recordings, mutant GluN1/2A-I755F; format: cell-based
GluN1/2A-I755V = GluN1/2A-I755V (Rattus norvegicus, UniProt P35439+Q00959, I755V); assay: Two-electrode voltage-clamp recordings, mutant GluN1/2A-I755V; format: cell-based; conditions: 300 μM glutamate
GluN1/2A-I755V+Y754K = GluN1/2A-I755V+Y754K (Rattus norvegicus, UniProt P35439+Q00959, I755V/Y754K); assay: Two-electrode voltage-clamp recordings, mutant GluN1/2A-I755V+Y754K; format: cell-based; conditions: 1 μM glycine, 300 μM glutamate
GluN1/2A receptors [7] = biological target: T1, GluN1/2A receptors; format: cell-based; conditions: global non-linear regression of glycine concentration-response data
[8] = glycine near EC50, saturating glutamate
[9] = read-out: IC50 (95% CI), […] μM glycine, 300 μM glutamate
[10] = read-out: IC50 (95% CI), […] μM glycine

Chain of GluN1/2A-M788I (Q00959 23-1464 M788I, other chains not shown): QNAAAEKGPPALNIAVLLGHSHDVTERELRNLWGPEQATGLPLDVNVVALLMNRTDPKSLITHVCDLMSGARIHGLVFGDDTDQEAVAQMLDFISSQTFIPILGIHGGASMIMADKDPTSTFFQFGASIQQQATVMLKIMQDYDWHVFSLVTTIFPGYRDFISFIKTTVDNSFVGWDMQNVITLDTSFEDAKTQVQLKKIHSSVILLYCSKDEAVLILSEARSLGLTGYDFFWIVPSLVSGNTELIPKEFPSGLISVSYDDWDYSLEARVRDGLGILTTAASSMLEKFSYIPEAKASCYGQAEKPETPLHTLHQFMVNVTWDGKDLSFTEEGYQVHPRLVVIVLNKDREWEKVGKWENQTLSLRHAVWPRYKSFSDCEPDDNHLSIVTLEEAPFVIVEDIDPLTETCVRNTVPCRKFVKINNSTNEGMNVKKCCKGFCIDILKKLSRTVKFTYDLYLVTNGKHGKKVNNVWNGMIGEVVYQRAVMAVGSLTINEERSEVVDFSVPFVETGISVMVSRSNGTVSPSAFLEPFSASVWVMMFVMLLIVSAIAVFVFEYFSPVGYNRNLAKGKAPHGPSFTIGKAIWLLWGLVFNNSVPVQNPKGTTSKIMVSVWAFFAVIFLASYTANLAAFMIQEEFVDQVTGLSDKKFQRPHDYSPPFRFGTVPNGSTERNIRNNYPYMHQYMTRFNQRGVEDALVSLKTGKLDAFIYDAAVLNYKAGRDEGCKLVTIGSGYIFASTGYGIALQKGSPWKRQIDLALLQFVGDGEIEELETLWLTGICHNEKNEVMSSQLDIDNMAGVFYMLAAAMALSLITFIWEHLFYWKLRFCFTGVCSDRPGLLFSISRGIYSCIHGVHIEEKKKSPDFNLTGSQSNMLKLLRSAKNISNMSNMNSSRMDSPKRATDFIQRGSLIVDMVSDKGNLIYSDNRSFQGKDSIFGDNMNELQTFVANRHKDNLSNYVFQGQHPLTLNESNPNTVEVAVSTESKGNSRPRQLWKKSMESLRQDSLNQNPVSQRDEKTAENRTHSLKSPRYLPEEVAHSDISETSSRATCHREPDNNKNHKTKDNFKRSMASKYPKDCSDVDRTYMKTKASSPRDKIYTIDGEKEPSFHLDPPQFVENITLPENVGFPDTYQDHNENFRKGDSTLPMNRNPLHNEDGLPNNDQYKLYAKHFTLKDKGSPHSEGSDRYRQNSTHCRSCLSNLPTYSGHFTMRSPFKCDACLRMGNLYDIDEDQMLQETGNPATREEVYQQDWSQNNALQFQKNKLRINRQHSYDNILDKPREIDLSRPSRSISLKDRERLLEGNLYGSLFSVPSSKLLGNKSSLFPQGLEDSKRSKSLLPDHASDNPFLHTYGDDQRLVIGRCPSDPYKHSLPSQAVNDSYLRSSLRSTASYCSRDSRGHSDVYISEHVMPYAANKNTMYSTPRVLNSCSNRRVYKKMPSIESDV
Chain of GluN1/2A-T797S (Q00959 23-1464 T797S, other chains not shown): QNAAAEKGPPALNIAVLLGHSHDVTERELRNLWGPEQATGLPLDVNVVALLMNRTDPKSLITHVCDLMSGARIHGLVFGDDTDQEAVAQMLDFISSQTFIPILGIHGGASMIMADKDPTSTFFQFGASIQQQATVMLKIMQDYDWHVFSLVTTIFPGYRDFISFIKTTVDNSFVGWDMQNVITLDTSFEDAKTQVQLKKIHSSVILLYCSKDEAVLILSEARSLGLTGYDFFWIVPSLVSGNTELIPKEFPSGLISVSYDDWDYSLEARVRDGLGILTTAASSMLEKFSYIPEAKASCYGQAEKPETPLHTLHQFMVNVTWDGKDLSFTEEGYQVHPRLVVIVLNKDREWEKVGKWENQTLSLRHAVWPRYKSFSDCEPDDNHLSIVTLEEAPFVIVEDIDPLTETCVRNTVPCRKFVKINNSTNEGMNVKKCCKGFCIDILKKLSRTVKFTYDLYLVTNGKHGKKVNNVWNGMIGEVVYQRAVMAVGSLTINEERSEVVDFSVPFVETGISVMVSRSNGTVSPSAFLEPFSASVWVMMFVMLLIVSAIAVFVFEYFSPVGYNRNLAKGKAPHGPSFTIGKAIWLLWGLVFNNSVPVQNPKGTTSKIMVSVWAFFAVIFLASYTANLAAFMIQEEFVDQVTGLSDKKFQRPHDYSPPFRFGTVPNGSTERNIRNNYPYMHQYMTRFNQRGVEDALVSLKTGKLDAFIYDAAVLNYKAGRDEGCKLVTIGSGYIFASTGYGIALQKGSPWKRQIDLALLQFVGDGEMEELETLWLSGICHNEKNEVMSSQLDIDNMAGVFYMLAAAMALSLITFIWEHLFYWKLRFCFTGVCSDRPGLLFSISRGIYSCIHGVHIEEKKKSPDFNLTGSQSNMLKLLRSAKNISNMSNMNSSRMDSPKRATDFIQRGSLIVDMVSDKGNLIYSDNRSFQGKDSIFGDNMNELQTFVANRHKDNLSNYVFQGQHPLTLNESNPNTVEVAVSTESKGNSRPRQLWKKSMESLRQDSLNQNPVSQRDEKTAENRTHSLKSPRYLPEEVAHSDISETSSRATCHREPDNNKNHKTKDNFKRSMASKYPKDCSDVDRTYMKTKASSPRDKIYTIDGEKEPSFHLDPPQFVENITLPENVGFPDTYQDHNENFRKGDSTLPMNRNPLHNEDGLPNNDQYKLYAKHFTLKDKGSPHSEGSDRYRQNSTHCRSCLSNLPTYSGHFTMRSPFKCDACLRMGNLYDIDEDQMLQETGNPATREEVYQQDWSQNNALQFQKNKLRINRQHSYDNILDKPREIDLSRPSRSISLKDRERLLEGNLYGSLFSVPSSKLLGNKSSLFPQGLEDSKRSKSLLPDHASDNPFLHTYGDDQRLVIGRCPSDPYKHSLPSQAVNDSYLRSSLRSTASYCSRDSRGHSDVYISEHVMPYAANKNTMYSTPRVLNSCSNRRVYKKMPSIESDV
Chain of GluN1/2A-M788T (Q00959 23-1464 M788T, other chains not shown): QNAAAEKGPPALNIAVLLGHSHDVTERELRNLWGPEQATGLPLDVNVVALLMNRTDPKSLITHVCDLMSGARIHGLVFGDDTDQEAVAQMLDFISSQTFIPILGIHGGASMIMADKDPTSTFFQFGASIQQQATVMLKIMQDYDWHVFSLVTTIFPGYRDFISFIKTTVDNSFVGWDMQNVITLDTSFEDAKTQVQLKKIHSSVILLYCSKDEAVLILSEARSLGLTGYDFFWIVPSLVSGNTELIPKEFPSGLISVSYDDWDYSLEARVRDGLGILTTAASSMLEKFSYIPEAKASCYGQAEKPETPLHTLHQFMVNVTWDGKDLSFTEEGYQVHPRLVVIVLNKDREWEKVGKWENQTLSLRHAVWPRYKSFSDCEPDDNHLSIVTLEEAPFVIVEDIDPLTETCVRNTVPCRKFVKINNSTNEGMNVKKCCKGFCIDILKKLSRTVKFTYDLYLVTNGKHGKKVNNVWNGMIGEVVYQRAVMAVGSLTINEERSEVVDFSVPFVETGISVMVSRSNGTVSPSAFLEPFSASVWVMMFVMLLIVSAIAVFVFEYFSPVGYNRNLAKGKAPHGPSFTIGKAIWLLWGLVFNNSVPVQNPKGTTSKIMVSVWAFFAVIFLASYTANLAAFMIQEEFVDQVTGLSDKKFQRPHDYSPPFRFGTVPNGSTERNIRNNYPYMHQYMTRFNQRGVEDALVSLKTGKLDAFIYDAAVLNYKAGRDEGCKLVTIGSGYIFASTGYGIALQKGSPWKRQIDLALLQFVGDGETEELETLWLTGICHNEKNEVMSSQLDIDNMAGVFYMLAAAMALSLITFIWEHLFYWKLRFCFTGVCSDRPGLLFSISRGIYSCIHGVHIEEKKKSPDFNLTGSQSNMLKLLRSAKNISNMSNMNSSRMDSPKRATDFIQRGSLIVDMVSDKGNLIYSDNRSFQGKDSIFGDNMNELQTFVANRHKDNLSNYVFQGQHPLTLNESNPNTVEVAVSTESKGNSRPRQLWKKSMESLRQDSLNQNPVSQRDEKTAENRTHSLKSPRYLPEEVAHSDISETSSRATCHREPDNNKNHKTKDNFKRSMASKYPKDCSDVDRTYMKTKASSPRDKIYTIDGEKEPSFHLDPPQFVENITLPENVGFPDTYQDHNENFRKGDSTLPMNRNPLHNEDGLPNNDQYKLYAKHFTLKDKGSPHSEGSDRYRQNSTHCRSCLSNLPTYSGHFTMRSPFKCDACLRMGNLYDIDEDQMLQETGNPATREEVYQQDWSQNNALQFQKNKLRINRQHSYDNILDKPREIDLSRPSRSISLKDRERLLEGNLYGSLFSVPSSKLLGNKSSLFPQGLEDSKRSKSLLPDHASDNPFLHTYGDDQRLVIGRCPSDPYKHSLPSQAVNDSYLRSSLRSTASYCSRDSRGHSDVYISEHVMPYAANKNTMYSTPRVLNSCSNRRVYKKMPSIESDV

Structure (SMILES)	Kb (GluN1/2A receptors [3]) [nM]	negative allosteric interaction constant α (GluN1/2A receptors [3])	Hill slope nH of inhibition (GluN1/2A receptors [4]; 1 μM glycine, 100 μM glutamate)	selectivity for GluN1/2A over GluN1/2B-D receptors (GluN1/2A receptors [4]) [fold]	IC50 (GluN1/2A receptors [4]; 100 μM glutamate) [µM]	Hill slope nH of inhibition [5]	IC50 [5] [µM]	Hill slope nH of inhibition (GluN1/2B receptors)	selectivity for GluN1/2A over GluN1/2B (GluN1/2B receptors) [fold]	selectivity for GluN1/2A over GluN1/2C (GluN1/2C receptors) [fold]	Hill slope nH of inhibition (GluN1/2D receptors)	selectivity for GluN1/2A over GluN1/2D (GluN1/2D receptors) [fold]	Hill slope nH of inhibition (GluN1/2A-V783F)	decrease of potency compared to wild type GluN1/2A (GluN1/2A-V783F) [fold]	Hill slope nH of inhibition (GluN1/2A-V783L)	decrease of potency compared to wild type GluN1/2A (GluN1/2A-V783L) [fold]	also measured
NCC(=O)O [Glycine]																	pEC50 [1]: 6.00
Cc1ncc(CNC(=O)c2cnc(CNS(=O)(=O)c3ccc(F)c(Cl)c3)cn2)s1 [MPX-004]	9.3	0.0018															effect on EPSC decay times (weighted deactivation time constant τW) [2]: increases EPSC decay times
O=C(NNC(=O)c1ccc(CNS(=O)(=O)c2ccc(F)c(Cl)c2)cc1)c1ccccc1 [TCN-201]	42	0.0032	1.2	> 50	0.1	1.2	0.28	1.6	30	> 50	1.9	39	1.1	1.9	1.1	8.1	Hill slope nH of inhibition (GluN1/2A-V529I; 1 μM glycine, 300 μM glutamate): 1.5; decrease of potency compared to wild type GluN1/2A (GluN1/2A-V529I; [8]): 1.5 fold; Hill slope nH of inhibition (GluN1/2A-M788I; 1 μM glycine, 300 μM glutamate): 1.3; decrease of potency compared to wild type GluN1/2A (GluN1/2A-M788I; [8]): no significant effects; IC50 (GluN1/2A-M788I; [9]): 0.12 µM; Hill slope nH of inhibition (GluN1/2A-M788T; 0.3 μM glycine, 300 μM glutamate): 1.4; decrease of potency compared to wild type GluN1/2A (GluN1/2A-M788T; [8]): no significant effects; pIC50 (GluN1/2A-M788T; read-out: IC50 (95% CI), 0.3 μM glycine, 300 μM glutamate): 6.85; Hill slope nH of inhibition (GluN1/2A-E789Q; 1 μM glycine, 300 μM glutamate): 1.3; change of potency compared to wild type GluN1/2A (GluN1/2A-E789Q; [8]): no significant effects; IC50 (GluN1/2A-E789Q; [9]): 0.078 µM; Hill slope nH of inhibition (GluN1/2A-T797S; 1 μM glycine, 300 μM glutamate): 1.4; decrease of potency compared to wild type GluN1/2A (GluN1/2A-T797S; [8]): no significant effects; IC50 (GluN1/2A-T797S; [9]): 0.068 µM; blood-brain barrier penetration [6]: lack blood-brain barrier penetration
O=C(CSc1nnc(NCc2ccccc2)s1)NCC1CCCCC1 [TCN-213]			1.1	> 50	0.83	0.9	4	1.3	22	16	1.5	29	1.1	2.6	1.1	4.8	Hill slope nH of inhibition (GluN1/2A receptors [4]; 1 μM glycine, 10 μM glutamate): 1.1; Hill slope nH of inhibition (GluN1/2A receptors [4]; 30 μM glycine, 300 μM glutamate): 1.3; IC50 (GluN1/2A receptors [4]; 10 μM glutamate): 0.96 µM; Hill slope nH of inhibition (GluN1/2C receptors; 0.3 μM glycine, 100 μM glutamate): 1.1; Hill slope nH of inhibition (GluN1/2A-Y754K; 1 μM glycine): 1.1; IC50 (GluN1/2A-Y754K; [10]): 1.2 µM; Hill slope nH of inhibition (GluN1/2A-I755F; 1 μM glycine, 300 μM glutamate): 1.0; reduction of potency compared to wild type GluN1/2A (GluN1/2A-I755F; glycine EC50 concentration, saturating glutamate): not significantly different; IC50 (GluN1/2A-I755F; [9]): 1.1 µM; Hill slope nH of inhibition (GluN1/2A-I755V; 1 μM glycine): 1.1; IC50 (GluN1/2A-I755V; [10]): 1.2 µM; Hill slope nH of inhibition (GluN1/2A-I755V+Y754K): 1.0; allosteric constant α (GluN1/2A receptors [7]): 0.043
